Columns and labels:
Format in all cases: functional
[1] = tested on: Coptotermes formosanus; experiment: Termiticidal activity against Coptotermes formosanus placed on 1 % wt/wt compound treated filter paper assessed as termite mortality measured 11 days post compound exposure
[2] = tested on: Coptotermes formosanus; experiment: Termiticidal activity against Coptotermes formosanus placed on 0.01 % wt/wt compound treated filter paper assessed as termite mortality measured 11 days post compound exposure
How it was run: (§1)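 Treated filter paper disks moistened with 100 µL water; 20 C. formosanus workers (third instar or greater) plus 1 soldier per dish from field colonies kept on spruce, ca. 100% RH, 26.6 °C. Daily mortality scored for 3 weeks; cumulative percent mortality from four replicates, each a different colony; water-only controls; ANOVA, protected Fisher LSD (P < 0.05) after arcsine square-root transform.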

[3] = tested on: Coptotermes formosanus; experiment: Termiticidal activity against Coptotermes formosanus placed on 0.1 % wt/wt compound treated filter paper assessed as termite mortality measured 6 days post compound exposure; how it was run: as §1
[4] = tested on: Coptotermes formosanus; experiment: Termiticidal activity against Coptotermes formosanus placed on 0.1 % wt/wt compound treated filter paper assessed as termite mortality measured 11 days post compound exposure; how it was run: as §1
[5] = tested on: Coptotermes formosanus; experiment: Termiticidal activity against Coptotermes formosanus placed on 0.5 % wt/wt compound treated filter paper assessed as termite mortality measured 13 days post compound exposure; how it was run: as §1
[6] = tested on: Coptotermes formosanus; experiment: Termiticidal activity against Coptotermes formosanus placed on 0.5 % wt/wt compound treated filter paper assessed as termite mortality measured 9 days post compound exposure; how it was run: as §1
[7] = tested on: Coptotermes formosanus; experiment: Antifeedant activity against Coptotermes formosanus placed on 0.05 % wt/wt compound treated filter paper assessed as filter paper consumption measured 21 days post compound exposure (reference value: 113.2 +/- 11.9 mg)
[8] = tested on: Coptotermes formosanus; experiment: Termiticidal activity against Coptotermes formosanus placed on 0.1 % wt/wt compound treated filter paper assessed as termite mortality measured 13 days post compound exposure; how it was run: as §1
[9] = tested on: Coptotermes formosanus; experiment: Termiticidal activity against Coptotermes formosanus placed on 0.5 % wt/wt compound treated filter paper assessed as termite mortality measured 6 days post compound exposure; how it was run: as §1
[10] = tested on: Coptotermes formosanus; experiment: Termiticidal activity against Coptotermes formosanus placed on 0.1 % wt/wt compound treated filter paper assessed as termite mortality measured 21 days post compound exposure; how it was run: as §1
[11] = tested on: Coptotermes formosanus; experiment: Antifeedant activity against Coptotermes formosanus placed on 1 % wt/wt compound treated filter paper assessed as filter paper consumption measured 21 days post compound exposure (reference value: 15.9 +/- 10.4 mg)
[12] = tested on: Coptotermes formosanus; experiment: Antifeedant activity against Coptotermes formosanus placed on 0.001 % wt/wt compound treated filter paper assessed as filter paper consumption measured 21 days post compound exposure (reference value: 113.2 +/- 11.9 mg)
[13] = tested on: Coptotermes formosanus; experiment: Termiticidal activity against Coptotermes formosanus placed on 0.001 % wt/wt compound treated filter paper assessed as termite mortality measured 13 days post compound exposure; how it was run: as §1
[14] = tested on: Coptotermes formosanus; experiment: Termiticidal activity against Coptotermes formosanus placed on 1 % wt/wt compound treated filter paper assessed as termite mortality measured 3 days post compound exposure
[15] = tested on: Coptotermes formosanus; experiment: Antifeedant activity against Coptotermes formosanus placed on 0.1 % wt/wt compound treated filter paper assessed as filter paper consumption measured 21 days post compound exposure (reference value: 113.2 +/- 11.9 mg)
[16] = tested on: Coptotermes formosanus; experiment: Termiticidal activity against Coptotermes formosanus placed on 1 % wt/wt compound treated filter paper assessed as termite mortality measured 21 days post compound exposure
[17] = tested on: Coptotermes formosanus; experiment: Antifeedant activity against Coptotermes formosanus placed on 0.01 % wt/wt compound treated filter paper assessed as filter paper consumption measured 21 days post compound exposure (reference value: 113.2 +/- 11.9 mg)
[18] = tested on: Coptotermes formosanus; experiment: Termiticidal activity against Coptotermes formosanus placed on 0.01 % wt/wt compound treated filter paper assessed as termite mortality measured 17 days post compound exposure; how it was run: as §1
[19] = tested on: Coptotermes formosanus; experiment: Termiticidal activity against Coptotermes formosanus placed on 0.05 % wt/wt compound treated filter paper assessed as termite mortality measured 21 days post compound exposure; how it was run: as §1
[20] = tested on: Coptotermes formosanus; experiment: Termiticidal activity against Coptotermes formosanus placed on 0.1 % wt/wt compound treated filter paper assessed as termite mortality measured 9 days post compound exposure; how it was run: as §1
[21] = tested on: Coptotermes formosanus; experiment: Termiticidal activity against Coptotermes formosanus placed on 0.001 % wt/wt compound treated filter paper assessed as termite mortality measured 6 days post compound exposure; how it was run: as §1
[22] = tested on: Coptotermes formosanus; experiment: Antifeedant activity against Coptotermes formosanus placed on 0.5 % wt/wt compound treated filter paper assessed as filter paper consumption measured 21 days post compound exposure (reference value: 113.2 +/- 11.9 mg)
[23] = tested on: Coptotermes formosanus; experiment: Termiticidal activity against Coptotermes formosanus placed on 0.001 % wt/wt compound treated filter paper assessed as termite mortality measured 11 days post compound exposure; how it was run: as §1
[24] = tested on: Coptotermes formosanus; experiment: Termiticidal activity against Coptotermes formosanus placed on 0.01 % wt/wt compound treated filter paper assessed as termite mortality measured 9 days post compound exposure; how it was run: as §1
[25] = tested on: Coptotermes formosanus; experiment: Termiticidal activity against Coptotermes formosanus placed on 0.05 % wt/wt compound treated filter paper assessed as termite mortality measured 13 days post compound exposure; how it was run: as §1
[26] = tested on: Coptotermes formosanus; experiment: Termiticidal activity against Coptotermes formosanus placed on 0.5 % wt/wt compound treated filter paper assessed as termite mortality measured 11 days post compound exposure; how it was run: as §1
[27] = tested on: Coptotermes formosanus; experiment: Termiticidal activity against Coptotermes formosanus placed on 0.05 % wt/wt compound treated filter paper assessed as termite mortality measured 9 days post compound exposure; how it was run: as §1
[28] = tested on: Coptotermes formosanus; experiment: Termiticidal activity against Coptotermes formosanus placed on 0.001 % wt/wt compound treated filter paper assessed as termite mortality measured 9 days post compound exposure; how it was run: as §1
[29] = tested on: Coptotermes formosanus; experiment: Termiticidal activity against Coptotermes formosanus placed on 0.5 % wt/wt compound treated filter paper assessed as termite mortality measured 17 days post compound exposure; how it was run: as §1
[30] = tested on: Coptotermes formosanus; experiment: Termiticidal activity against Coptotermes formosanus placed on 0.5 % wt/wt compound treated filter paper assessed as termite mortality measured 21 days post compound exposure; how it was run: as §1
[31] = tested on: Coptotermes formosanus; experiment: Termiticidal activity against Coptotermes formosanus placed on 0.01 % wt/wt compound treated filter paper assessed as termite mortality measured 13 days post compound exposure; how it was run: as §1
[32] = tested on: Coptotermes formosanus; experiment: Termiticidal activity against Coptotermes formosanus placed on 0.001 % wt/wt compound treated filter paper assessed as termite mortality measured 21 days post compound exposure; how it was run: as §1
[33] = tested on: Coptotermes formosanus; experiment: Termiticidal activity against Coptotermes formosanus placed on 0.01 % wt/wt compound treated filter paper assessed as termite mortality measured 6 days post compound exposure; how it was run: as §1
[34] = tested on: Coptotermes formosanus; experiment: Termiticidal activity against Coptotermes formosanus placed on 0.001 % wt/wt compound treated filter paper assessed as termite mortality measured 17 days post compound exposure; how it was run: as §1
[35] = tested on: Coptotermes formosanus; experiment: Termiticidal activity against Coptotermes formosanus placed on 0.01 % wt/wt compound treated filter paper assessed as termite mortality measured 21 days post compound exposure; how it was run: as §1
[36] = tested on: Coptotermes formosanus; experiment: Termiticidal activity against Coptotermes formosanus placed on 0.05 % wt/wt compound treated filter paper assessed as termite mortality measured 11 days post compound exposure; how it was run: as §1
[37] = tested on: Coptotermes formosanus; experiment: Termiticidal activity against Coptotermes formosanus placed on 0.05 % wt/wt compound treated filter paper assessed as termite mortality measured 17 days post compound exposure; how it was run: as §1
[38] = tested on: Coptotermes formosanus; experiment: Termiticidal activity against Coptotermes formosanus placed on 0.05 % wt/wt compound treated filter paper assessed as termite mortality measured 6 days post compound exposure; how it was run: as §1
[39] = tested on: Coptotermes formosanus; experiment: Termiticidal activity against Coptotermes formosanus placed on 0.1 % wt/wt compound treated filter paper assessed as termite mortality measured 17 days post compound exposure; how it was run: as §1
[40] = tested on: Coptotermes formosanus; experiment: Antifeedant activity against Coptotermes formosanus placed on 1 % wt/wt compound treated filter paper assessed as filter paper consumption measured 21 days post compound exposure (reference value: 85 +/- 15.1 mg)
[41] = tested on: Coptotermes formosanus; experiment: Antifeedant activity against Coptotermes formosanus placed on 0.1 % wt/wt compound treated filter paper assessed as filter paper consumption measured 21 days post compound exposure (reference value: 78.2 +/- 26.7 mg)
[42] = tested on: Coptotermes formosanus; experiment: Antifeedant activity against Coptotermes formosanus placed on 0.001 % wt/wt compound treated filter paper assessed as filter paper consumption measured 21 days post compound exposure (reference value: 78.2 +/- 26.7 mg)
[43] = tested on: Coptotermes formosanus; experiment: Antifeedant activity against Coptotermes formosanus placed on 0.5 % wt/wt compound treated filter paper assessed as filter paper consumption measured 21 days post compound exposure (reference value: 78.2 +/- 26.7 mg)
[44] = tested on: Coptotermes formosanus; experiment: Antifeedant activity against Coptotermes formosanus placed on 0.05 % wt/wt compound treated filter paper assessed as filter paper consumption measured 21 days post compound exposure (reference value: 78.2 +/- 26.7 mg)
[45] = tested on: Coptotermes formosanus; experiment: Antifeedant activity against Coptotermes formosanus placed on 0.01 % wt/wt compound treated filter paper assessed as filter paper consumption measured 21 days post compound exposure (reference value: 78.2 +/- 26.7 mg)

Row | SMILES | mortality [1] [%] | mortality [2] [%] | mortality [3] [%] | mortality [4] [%] | mortality [5] [%] | mortality [6] [%] | mortality [8] [%] | mortality [9] [%] | mortality [10] [%] | mortality [13] [%] | mortality [14] [%] | mortality [16] [%] | mortality [18] [%] | mortality [19] [%] | mortality [20] [%] | mortality [21] [%] | mortality [23] [%] | mortality [24] [%] | mortality [25] [%] | mortality [26] [%] | other results
1 | COC1=C(OC)C(=O)C(C)=C(C)C1=O [Aurantiogliocladin] | 100 | 0 | 0 | 0 | 0 | 0 | 0 | 0 | 0 | 0 | 100 | 100 | 0 | 5 | 0 | 0 | 0 | 0 | 0 | 0 | Activity [7]: 48.6 mg; Activity [11]: 0.1 mg; Activity [12]: 136.2 mg; Activity [15]: 107.7 mg; Activity [17]: 86.6 mg; Activity [22]: 52.4 mg; mortality [27]: 0%; mortality [28]: 0%; mortality [29]: 0%; mortality [30]: 0%; mortality [31]: 0%; mortality [32]: 0%; mortality [33]: 0%; mortality [34]: 0%; mortality [35]: 1.7%; mortality [36]: 0%; mortality [37]: 0%; mortality [38]: 0%; mortality [39]: 0%
2 | COC1=C(OC)C(=O)C(CC=C(C)C)=C(C)C1=O [Coenzyme Q1] | 100 | 5 | 0 | 0 | 5 | 3.3 | 0 | 3.3 | 8.3 | 3.3 | 70 | 100 | 5 | 5 | 0 | 3.3 | 3.3 | 5 | 0 | 3.3 | Activity [40]: 16.9 mg; Activity [41]: 101.6 mg; Activity [42]: 98.5 mg; Activity [43]: 95.8 mg; Activity [44]: 98.1 mg; mortality [27]: 0%; mortality [28]: 3.3%; mortality [29]: 8.3%; mortality [30]: 10%; mortality [31]: 5%; mortality [32]: 3.3%; mortality [33]: 5%; Activity [45]: 77.3 mg; mortality [34]: 3.3%; mortality [35]: 5%; mortality [36]: 0%; mortality [37]: 5%; mortality [38]: 0%; mortality [39]: 8.3%
